ChEMBL document CHEMBL4219134, “Xanthone derivatives as phosphoglycerate mutase 1 inhibitors: Design, synthesis, and biological evaluation” (Bioorg Med Chem, 2018)

Experiments:
[1] = molecular target: T1, Phosphoglycerate mutase 1 (Homo sapiens, UniProt P18669); assay: Inhibition of recombinant PGAM1 (unknown origin) using 3-PG as substrate preincubated for 2 mins followed by substrate addition
In short: (§1)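 Recombinant PGAM1 plus compound (DMSO) in 50 mM Tris pH 8.0, preincubated 2 min at room temperature. Started with 3PG (200 mM stock); NADH oxidation read as OD340 decrease. IC50 from triplicates, mean ± sd.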
Target sequence in this assay (P18669 whole entry): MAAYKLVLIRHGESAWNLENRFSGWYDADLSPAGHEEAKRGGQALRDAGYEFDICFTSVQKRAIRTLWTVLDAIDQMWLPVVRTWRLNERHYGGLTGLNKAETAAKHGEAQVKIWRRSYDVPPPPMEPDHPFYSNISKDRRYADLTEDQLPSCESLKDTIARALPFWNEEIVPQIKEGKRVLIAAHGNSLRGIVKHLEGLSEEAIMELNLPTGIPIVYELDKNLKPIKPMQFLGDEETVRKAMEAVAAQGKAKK

Homo sapiens [2] = species on record: Homo sapiens; assay: Inhibition of enolase (unknown origin) at 5 uM using 2-PG relative to control
In short: (§2)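 PGAM1 omitted to test the downstream coupling enzymes. Compound (0.5 mM stock) preincubated 2 min at room temperature in 50 mM Tris pH 8.0. OD340 decrease read; inhibition ratio at 5 µM.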

Homo sapiens [3] = species on record: Homo sapiens; assay: Inhibition of pyruvate kinase (unknown origin) at 5 uM using 2-PG relative to control; in short: as §2
[4] = molecular target: L-lactate dehydrogenase (Homo sapiens) (UniProt V9HWB9); assay: Inhibition of LDH (unknown origin) at 5 uM using 2-PG relative to control; in short: as §2
NCI-H1299 [5] = assay: Antiproliferative activity against human H1299 cells after 72 hrs by MTT assay; type: functional, cell-based; conditions: NCI-H1299, 72 h
In short: (§3)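 MTT assay: 2 × 10^3 cells per well, cultured 24 h at 37 °C. Compound then added for 72 h at 37 °C, followed by 0.5 mg mL-1 MTT for 4 h. Formazan dissolved in DMSO and absorbance read at 570 nm. IC50 from triplicate experiments, mean ± sd.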

MCF7 = assay: Antiproliferative activity against human MCF7 cells after 72 hrs by MTT assay; type: functional, cell-based; conditions: MCF7, 72 h; in short: as §3
PANC-1 [6] = assay: Antiproliferative activity against human PANC1 cells after 72 hrs by MTT assay; type: functional, cell-based; conditions: PANC-1, 72 h; in short: as §3
[7] = molecular target: T1, Phosphoglycerate mutase 1; assay: Inhibition of recombinant PGAM1 (unknown origin) at 20 uM using 3-PG as substrate preincubated for 2 mins followed by substrate addition relative to control
In short: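 Same coupled PGAM1 assay: recombinant enzyme preincubated 2 min at room temperature with compound in 50 mM Tris pH 8.0. Enolase/PK/LDH mix with ADP, MgCl2, KCl and NADH added, then 3PG (200 mM stock) to start. OD340 decrease measured; inhibition ratio recorded at 20 µM.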
Target sequence in this assay (P18669 2-254 limits assumed): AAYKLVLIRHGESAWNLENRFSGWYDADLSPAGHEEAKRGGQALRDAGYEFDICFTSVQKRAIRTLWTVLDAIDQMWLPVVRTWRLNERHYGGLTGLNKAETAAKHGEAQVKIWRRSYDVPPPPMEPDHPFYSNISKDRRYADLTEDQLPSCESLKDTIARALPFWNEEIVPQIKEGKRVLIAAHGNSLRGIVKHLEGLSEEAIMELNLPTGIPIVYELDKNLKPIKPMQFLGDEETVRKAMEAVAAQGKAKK

[8] = molecular target: T1, Phosphoglycerate mutase 1; assay: Inhibition of PGAM1 in human MDA-MB-231 cells using 3-PGA as substrate after 2 hrs in by UV-vis spectrophotometric method; type: cell-based
Target sequence in this assay (P18669 whole entry): as the sequence (P18669 whole entry) above

[9] = molecular target: T1, Phosphoglycerate mutase 1; assay: Inhibition of PGAM1 (unknown origin); in short: as §1
Target sequence in this assay (P18669 whole entry): as above

PANC-1 [10] = assay: Antiproliferative activity against human PANC1 cells at 200 uM after 72 hrs by MTT assay relative to control; type: functional; conditions: PANC-1, 72 h
In short: (§4)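 MTT format: 2 × 10^3 cells per well, seeded 24 h, then compound for 72 h at 37 °C. 0.5 mg mL-1 MTT for 4 h, DMSO solubilization, A570. Inhibition ratio recorded at the top tested concentration: 40 µM for H1299, 200 µM for PANC-1.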

[11] = molecular target: T1, Phosphoglycerate mutase 1; assay: Binding affinity to PGAM1 (unknown origin) assessed as change in melting temperature by SYPRO Orange-dye based fluorescence thermal shift assay
In short: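 PGAM1 protein at 200 µg/ml with compound at 12.5 to 50 µM in 20 mM Tris-HCl, 100 mM NaCl, pH 7.4. Melting monitored by SYPRO orange fluorescence at 610 nm; Tm shift recorded.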
Target sequence in this assay (P18669 2-254 limits assumed): as the sequence (P18669 2-254 limits assumed) above

NCI-H1299 [12] = assay: Antiproliferative activity against human H1299 cells at 40 uM after 72 hrs by MTT assay relative to control; type: functional; conditions: NCI-H1299, 72 h; in short: as §4
NCI-H1299 [13] = assay: Potency index, ratio of PGMI-004A IC50 to test compound IC50 for antiproliferative activity against human H1299 cells; type: functional

Row | IC50 [1] [µM] | inhibition (Homo sapiens [2]) [%] | inhibition (Homo sapiens [3]) [%] | inhibition [4] [%] | IC50 (NCI-H1299 [5]) [µM] | IC50 (MCF7) [µM] | IC50 (PANC-1 [6]) [µM] | inhibition [7] [%] | SMILES | also measured
1 | 5.5 | 1 | 1 | 1 | 21.9 | 20.8 | > 200 | – | O=c1c2c(O)cccc2oc2cc(NS(=O)(=O)c3ccc(F)cc3)c(O)c(O)c12 | –
2 | 1.9 | 12 | 12 | 12 | 62.9 | > 200 | > 200 | – | O=c1c2c(O)cccc2oc2cc(NS(=O)(=O)Cc3ccccc3)c(O)c(O)c12 | –
3 | 1 | 5 | 5 | 5 | 8.1 | 47.6 | > 200 | – | O=c1c2c(O)cccc2oc2cc(NS(=O)(=O)c3ccc(N4CCCCC4)cc3)c(O)c(O)c12 | –
4 | 3.6 | 15 | 15 | 15 | 10.2 | 15.5 | 91.4 | – | O=c1c2c(O)cccc2oc2cc(NS(=O)(=O)c3ccc(Cl)cc3)c(O)c(O)c12 | –
5 | > 20 | – | – | – | – | – | – | < 10 | COc1c(NS(=O)(=O)c2ccc(C3CCCCC3)cc2)cc2oc3cccc(OC)c3c(=O)c2c1O | –
6 | 1.7 | 7 | 7 | 7 | 23.2 | 27.3 | 101 | – | O=c1c2c(O)cccc2oc2cc(NS(=O)(=O)c3cccc4ccccc34)c(O)c(O)c12 | –
7 | > 20 | – | – | – | – | – | – | < 10 | COc1c(NS(=O)(=O)c2ccc(N3CCCC3)cc2)cc2oc3cccc(OC)c3c(=O)c2c1O | –
8 | 5.8 | 12 | 12 | 12 | 13.9 | 20.5 | 116 | – | O=c1c2c(O)cccc2oc2cc(NS(=O)(=O)c3cccc(OC(F)(F)F)c3)c(O)c(O)c12 | –
9 | 3.5 | -1 | -1 | -1 | 10.3 | 30.2 | 58.5 | – | O=c1c2c(O)cccc2oc2cc(NS(=O)(=O)c3ccc(C(F)(F)F)cc3)c(O)c(O)c12 | –
10 | 4.2 | 10 | 10 | 10 | > 40 | 40.1 | > 200 | – | N#Cc1ccc(S(=O)(=O)Nc2cc3oc4cccc(O)c4c(=O)c3c(O)c2O)cc1 | –
11 | 2.1 | 13 | 13 | 13 | 53 | 18.4 | > 200 | – | N#Cc1cccc(S(=O)(=O)Nc2cc3oc4cccc(O)c4c(=O)c3c(O)c2O)c1 | –
12 | 7.2 | 2 | 2 | 2 | 13.2 | 44.9 | 20.7 | – | Cc1ccc(S(=O)(=O)Nc2cc3oc4cccc(O)c4c(=O)c3c(O)c2O)cc1 | –
13 | 1.2 | 8 | 8 | 8 | 12.9 | 44.9 | > 200 | – | O=c1c2c(O)cccc2oc2cc(NS(=O)(=O)c3ccc(-c4ccccc4)cc3)c(O)c(O)c12 | –
14 | 2.8 | 6 | 6 | 6 | 59 | 113 | > 200 | – | O=c1c2c(O)cccc2oc2cc(NS(=O)(=O)c3ccccc3)c(O)c(O)c12 | inhibition at 200 µM (PANC-1 [10]): < 50%
15 | > 20 | – | – | – | – | – | – | < 10 | COc1c(NS(=O)(=O)c2ccc(Cl)cc2)cc2oc3cccc(OC)c3c(=O)c2c1O | –
16 | 0.5 | 9 | 9 | 9 | 10.7 | 26.6 | 35.3 | – | O=c1c2c(O)cccc2oc2cc(NS(=O)(=O)c3ccc(C4CCCCC4)cc3)c(O)c(O)c12 | Activity [11]: Dose-dependent effect
17 | 2.9 | 6 | 6 | 6 | > 40 | 6.8 | > 200 | – | O=c1c2c(O)cccc2oc2cc(NS(=O)(=O)c3ccc(Br)cc3)c(O)c(O)c12 | inhibition at 40 µM (NCI-H1299 [12]): < 50%
18 | 1.6 | 9 | 9 | 9 | 22.6 | 43.3 | > 200 | – | O=c1c2c(O)cccc2oc2cc(NS(=O)(=O)c3ccc4ccccc4c3)c(O)c(O)c12 | –
19 | 2.7 | 4 | 4 | 4 | 5 | > 200 | 137 | – | O=c1c2c(O)cccc2oc2cc(NS(=O)(=O)c3ccc(N4CCCC4)cc3)c(O)c(O)c12 | Ratio IC50 (NCI-H1299 [13]): 5
20 | 1.9 | 11 | 11 | 11 | 24.3 | 13.5 | 34.5 | – | O=c1c2c(O)cccc2oc2cc(NS(=O)(=O)c3ccc(I)cc3)c(O)c(O)c12 | –
21 | > 20 | – | – | – | – | – | – | < 10 | COc1c(NS(=O)(=O)c2ccc(N3CCCCC3)cc2)cc2oc3cccc(OC)c3c(=O)c2c1O | –
22 | 2.6 | 1 | 1 | 1 | 10.7 | 13.4 | > 200 | – | CC(C)(C)c1ccc(S(=O)(=O)Nc2cc3oc4cccc(O)c4c(=O)c3c(O)c2O)cc1 | –

The next lines start with the molecule.

Row | SMILES | IC50 [1] [µM] | inhibition (Homo sapiens [2]) [%] | inhibition (Homo sapiens [3]) [%] | inhibition [4] [%] | IC50 (NCI-H1299 [5]) [µM] | IC50 (MCF7) [µM] | IC50 (PANC-1 [6]) [µM] | inhibition [7] [%] | also measured
23 | COc1c(NS(=O)(=O)c2cccc(OC(F)(F)F)c2)cc2oc3cccc(OC)c3c(=O)c2c1O | > 20 | – | – | – | – | – | – | < 10 | –
24 | COc1c(NS(=O)(=O)c2cc(C(F)(F)F)ccc2C(F)(F)F)cc2oc3cccc(OC)c3c(=O)c2c1O | > 20 | – | – | – | – | – | – | < 10 | –
25 | C#CCCCC(=O)OC(C)(C)[C@H]1CC[C@]2(CO2)[C@@H](OC(=O)N[C@@H](Cc2c[nH]c3ccccc23)C(=O)OCc2ccccc2)C1 | – | – | – | – | – | – | – | – | IC50 [8]: 33 µM
26 | COc1c(NS(=O)(=O)c2ccc(C(C)(C)C)cc2)cc2oc3cccc(OC)c3c(=O)c2c1O | > 20 | – | – | – | – | – | – | < 10 | –
27 | COc1c(NS(=O)(=O)c2cccc3ccccc23)cc2oc3cccc(OC)c3c(=O)c2c1O | > 20 | – | – | – | – | – | – | < 10 | –
28 | COc1c(NS(=O)(=O)c2ccc(-c3ccccc3)cc2)cc2oc3cccc(OC)c3c(=O)c2c1O | > 20 | – | – | – | – | – | – | < 10 | –
29 | COc1c(NS(=O)(=O)c2ccc(C)cc2)cc2oc3cccc(OC)c3c(=O)c2c1O | > 20 | – | – | – | – | – | – | < 10 | –
30 | COc1c(NS(=O)(=O)c2ccc(C(F)(F)F)cc2)cc2oc3cccc(OC)c3c(=O)c2c1O | > 20 | – | – | – | – | – | – | < 10 | –
31 | COc1c(NS(=O)(=O)c2ccc(I)cc2)cc2oc3cccc(OC)c3c(=O)c2c1O | > 20 | – | – | – | – | – | – | < 10 | –
32 | COc1c(NS(=O)(=O)Cc2ccccc2)cc2oc3cccc(OC)c3c(=O)c2c1O | > 20 | – | – | – | – | – | – | < 10 | –
33 | COc1c(NS(=O)(=O)c2ccc(F)cc2)cc2oc3cccc(OC)c3c(=O)c2c1O | > 20 | – | – | – | – | – | – | < 10 | –
34 | O=C1c2ccccc2C(=O)c2c1cc(S(=O)(=O)O)c(O)c2O [ALIZARIN RED] | – | – | – | – | – | – | – | – | IC50 [9]: 2.3 µM
35 | COc1c(NS(=O)(=O)c2ccc(Br)cc2)cc2oc3cccc(OC)c3c(=O)c2c1O | > 20 | – | – | – | – | – | – | < 10 | –
36 | COc1c(NS(=O)(=O)c2ccccc2)cc2oc3cccc(OC)c3c(=O)c2c1O | > 20 | – | – | – | – | – | – | < 10 | –
37 | COc1c(NS(=O)(=O)c2ccc3ccccc3c2)cc2oc3cccc(OC)c3c(=O)c2c1O | > 20 | – | – | – | – | – | – | < 10 | –
38 | COc1c(NS(=O)(=O)c2cccc(C#N)c2)cc2oc3cccc(OC)c3c(=O)c2c1O | > 20 | – | – | – | – | – | – | < 10 | –
39 | COc1c(NS(=O)(=O)c2ccc(C#N)cc2)cc2oc3cccc(OC)c3c(=O)c2c1O | > 20 | – | – | – | – | – | – | < 10 | –
